Results from different studies.
Effect on: enzyme activity
Action: inhibitor
TNKS2: Poly [ADP-ribose] polymerase tankyrase-2 (TNKS2, Homo sapiens, UniProt Q9H2K2)
mraY: mraY (Staphylococcus aureus, UniProt Q2FZ93)
TOP2A: DNA topoisomerase 2-alpha (TOP2A, Homo sapiens, UniProt P11388)
FLT3 F691L: Receptor-type tyrosine-protein kinase FLT3 (FLT3, Homo sapiens, UniProt P36888, F691L)

`Cc1cc(C(=O)N2CC(N3CCN(C(=O)c4nccs4)CC3)C2)ccc1-c1ccc(F)c(Cl)c1` has an IC50 of 5.15 nM (Monoglyceride lipase (MGLL, Homo sapiens, UniProt Q99685); fluorescence).
`Cc1cc2c(cc1C)N[C@H](c1ccccc1)[C@@H](O)C(=O)N2` has an IC50 of 211 nM (Aurora kinase C (AURKC, Homo sapiens, UniProt Q9UQB9); ELISA).
`CC(C)(O)c1ccc(-c2nc3cc(NC(=O)c4ccc(-c5ccccc5)cc4)ccc3c(=O)[nH]2)cc1` has an IC50 of 35 nM (TNKS2).
With `Cn1cc(C2=C(c3cn(CCCSC(=N)N)c4ccccc34)C(=O)NC2=O)c2ccccc21` the IC50 was 11000 nM (Mitogen-activated protein kinase kinase kinase 8 (MAP3K8, Homo sapiens, UniProt P41279)).
The IC50 of `COc1cc(-c2ccccc2)ncc1C(=O)Nc1ccc2c(=O)[nH]c(-c3ccc(C(C)(C)O)cc3)nc2c1` is reported as 3.46 nM (TNKS2).
The IC50 of `CCCCCCC#Cc1cncc(-c2nnc(SCc3cc([N+](=O)[O-])cc([N+](=O)[O-])c3)n2CCOC2OC(CN)C(O)C2O)c1` (stereo not drawn) is reported as 78000 nM (mraY).
For `Cc1n[nH]c2ccc3nc(-c4ccc(C(=O)NCCN(C)C)cc4F)c4c(c3c12)CCCCC4`, the IC50 was 138 nM (Receptor-type tyrosine-protein kinase FLT3 (FLT3, Homo sapiens, UniProt P36888)).
For `CNC(=O)c1ccc(C(=O)Nc2ccc3c(=O)[nH]c(-c4ccc(C(C)(C)O)cc4)nc3c2)cc1`, the IC50 was 30.4 nM (TNKS2).
The IC50 of `Fc1ccccc1Nc1nc(-c2ccncc2)nc2c1CNCC2` is reported as 4500 nM (TOP2A).
`CN(C)CCNC(=O)c1ccc(-c2nc3ccc4[nH]ncc4c3c3c2CCCCC3)cc1` gave an IC50 of 287 nM (FLT3 F691L).
For `CNC(=O)[C@H](Cc1c[nH]c2ccccc12)NC(=O)[C@@H](CC(=O)NO)CC(C)C`, the IC50 was 12.5 nM (Stromelysin-1 (MMP3, Homo sapiens, UniProt P08254)).
For `Cc1n[nH]c2ccc3nc(-c4ccc(C(=O)NCCN(C)C)cc4)c4c(c3c12)CCCCC4`, the IC50 was 104 nM (FLT3 F691L).
The IC50 of `COc1cccc(Nc2nc(-c3ccncc3)nc3c2CNCC3)c1` is reported as 120000 nM (TOP2A).
`O=C(NC1CCCCC1)c1ccc(-c2nc3ccc4[nH]ncc4c3c3c2CCCC3)cc1` has an IC50 of > 1000 nM (Receptor-type tyrosine-protein kinase FLT3 (FLT3, Homo sapiens, UniProt P36888, ITD)).
With `CCCCCCC#Cc1cncc(-c2nnc(SCc3cc([N+](=O)[O-])cc([N+](=O)[O-])c3)n2CCCN)c1` the IC50 was 25000 nM (mraY).
